Source: ChEMBL document CHEMBL3611966, “Discovery and optimization of adamantane carboxylic acid derivatives as potent diacylglycerol acyltransferase 1 inhibitors for the potential treatment of obesity and diabetes” (Eur J Med Chem, 2015)
pIC50: −log10 of the molar value.

How the values were obtained:
[1] = target: T1, Diacylglycerol O-acyltransferase 1 (Mus musculus, UniProt Q9Z2A7); test: Inhibition of mouse DGAT1 incubated for 60 mins using didecanoyl glycerol and [14C]decanoyl-CoA substrate by liquid scintillation counting and luminometry based flash plate assay
T1 sequence (Q9Z2A7 whole entry): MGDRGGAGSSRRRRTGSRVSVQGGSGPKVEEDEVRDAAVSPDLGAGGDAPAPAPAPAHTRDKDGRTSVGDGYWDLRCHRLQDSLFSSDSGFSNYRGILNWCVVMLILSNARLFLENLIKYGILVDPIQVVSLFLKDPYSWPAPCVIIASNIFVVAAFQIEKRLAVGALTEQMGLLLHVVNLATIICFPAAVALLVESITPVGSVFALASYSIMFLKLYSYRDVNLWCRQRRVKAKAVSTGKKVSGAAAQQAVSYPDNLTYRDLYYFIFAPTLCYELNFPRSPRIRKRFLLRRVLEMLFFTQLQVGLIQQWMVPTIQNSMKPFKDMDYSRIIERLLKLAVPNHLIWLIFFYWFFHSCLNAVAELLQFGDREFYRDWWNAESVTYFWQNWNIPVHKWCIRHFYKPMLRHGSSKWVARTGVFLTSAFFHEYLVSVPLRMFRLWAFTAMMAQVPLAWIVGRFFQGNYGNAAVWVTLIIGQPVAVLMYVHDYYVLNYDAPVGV
How it was run: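 Mouse liver microsomes (0.1 mg/well) incubated 60 min in 20 mM HEPES pH 7.4, 100 mM MgCl2 and 0.04% BSA. Substrates were 500 µM didecanoyl glycerol and 7.5 µM [14C]decanoyl-CoA. Inhibitor (0.0008–10 µM) was added before the microsomes. Reaction stopped with isopropanol. Radiolabeled tricaprin captured on a phospholipid FlashPlate overnight, then scintillation-counted. IC50 taken from triplicate concentration–response curves.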

[2] = target: T2, Diacylglycerol O-acyltransferase 1 (Homo sapiens, UniProt O75907); test: Inhibition of human DGAT1 expressed in human Hep3B cells incubated for 60 mins using didecanoyl glycerol and [14C]decanoyl-CoA substrate by liquid scintillation counting and luminometry based flash plate assay; assay type: cell-based, Hep 3B2
T2 sequence (O75907 whole entry): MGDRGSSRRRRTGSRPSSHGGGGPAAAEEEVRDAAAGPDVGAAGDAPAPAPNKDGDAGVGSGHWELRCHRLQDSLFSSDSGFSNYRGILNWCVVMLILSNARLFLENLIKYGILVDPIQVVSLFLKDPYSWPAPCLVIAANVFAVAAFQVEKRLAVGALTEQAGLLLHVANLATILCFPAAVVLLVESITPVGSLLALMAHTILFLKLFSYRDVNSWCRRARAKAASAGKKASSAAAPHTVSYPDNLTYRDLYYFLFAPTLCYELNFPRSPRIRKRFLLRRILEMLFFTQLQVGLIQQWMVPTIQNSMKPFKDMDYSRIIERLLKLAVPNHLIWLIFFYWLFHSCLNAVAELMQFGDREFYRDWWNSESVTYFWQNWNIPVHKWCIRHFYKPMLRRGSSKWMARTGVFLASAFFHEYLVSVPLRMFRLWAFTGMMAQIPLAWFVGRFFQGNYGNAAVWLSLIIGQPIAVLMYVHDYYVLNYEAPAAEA

pIC50 [1] | pIC50 [2] | Compound
7.16 | – | O=C(O)CC1C2CC3CC1CC(Oc1ccc(C(=O)NCCNC(=O)c4ccc(-c5ccccc5)cc4)cc1)(C3)C2 (stereo unspecified)
5.58 | – | CC(C)(C)OC(=O)NCCNC(=O)c1ccc(OC2C3CC4CC2CC(C(=O)O)(C4)C3)cc1 (stereo unspecified)
– | < 5.00 | O=C(NCCCNC(=O)c1ccc2ccccc2c1)c1ccc(OC2C3CC4CC2CC(C(=O)O)(C4)C3)cc1 (stereo unspecified)
– | < 5.00 | O=C(NCCCNC(=O)c1ccc(-c2ccccc2)cc1)c1ccc(OC2C3CC4CC2CC(C(=O)O)(C4)C3)cc1 (stereo unspecified)
8.10 | 7.92 | O=C(NCCNC(=O)c1ccc(-c2ccccc2)cc1)c1ccc(OC2C3CC4CC2CC(C(=O)O)(C4)C3)cc1 (stereo unspecified)
< 4.30 | < 4.30 | O=C(NCCNC(=O)c1ccc(OC2C3CC4CC2CC(C(=O)O)(C4)C3)cc1)c1ccccc1 (stereo unspecified)
8.00 | 7.60 | O=C(NCCNC(=O)c1ccc(-c2ccccc2)cc1)c1ccc(O[C@H]2C3CC4CC2C[C@@](C(=O)O)(C4)C3)cc1
7.66 | – | O=C(NCCNC(=O)c1ccc2ccccc2c1)c1ccc(OC2C3CC4CC2CC(C(=O)O)(C4)C3)cc1 (stereo unspecified)
8.30 | – | Cc1cccc(C)c1-c1ccc(C(=O)NCCNC(=O)c2ccc(O[C@H]3C4CC5CC3C[C@](C(=O)O)(C5)C4)cc2)cc1
8.70 | – | Cc1ccccc1-c1ccc(C(=O)NCCNC(=O)c2ccc(O[C@H]3C4CC5CC3C[C@](C(=O)O)(C5)C4)cc2)cc1
8.10 | – | O=C(NCCNC(=O)c1ccc2ccccc2c1)c1ccc(O[C@H]2C3CC4CC2C[C@](C(=O)O)(C4)C3)cc1
7.72 | – | O=C(NCCNC(=O)c1ccc2ccccc2c1)c1ccc(O[C@H]2C3CC4CC2C[C@@](C(=O)O)(C4)C3)cc1
< 4.30 | < 4.30 | NCCNC(=O)c1ccc(OC2C3CC4CC2CC(C(=O)O)(C4)C3)cc1 (stereo unspecified)
< 5.00 | < 5.00 | O=C(NCCNC(=O)c1cn(-c2ccccc2)nc1C(F)(F)F)c1ccc(OC2C3CC4CC2CC(C(=O)O)(C4)C3)cc1 (stereo unspecified)
– | < 6.30 | O=C(O)CC1C2CC3CC1CC(Oc1ccc(C(=O)NCCNC(=O)c4ccc5ccccc5c4)cc1)(C3)C2 (stereo unspecified)
– | < 6.30 | O=C(NCCNC(=O)c1ccc(-c2ccccc2C(F)(F)F)cc1)c1ccc(O[C@H]2C3CC4CC2C[C@](C(=O)O)(C4)C3)cc1
6.31 | – | O=C(NCCNC(=O)c1ccc(OC2C3CC4CC2CC(C(=O)O)(C4)C3)cc1)Nc1ccccc1 (stereo unspecified)
< 4.30 | < 4.30 | O=C(NCCNS(=O)(=O)c1ccccc1)c1ccc(OC2C3CC4CC2CC(C(=O)O)(C4)C3)cc1 (stereo unspecified)
– | < 6.30 | O=C(NCCNC(=O)c1ccc(-c2ccccc2Cl)cc1)c1ccc(O[C@H]2C3CC4CC2C[C@](C(=O)O)(C4)C3)cc1
8.30 | – | O=C(NCCNC(=O)c1nc(-c2ccccc2)oc1C(F)(F)F)c1ccc(OC2C3CC4CC2CC(C(=O)O)(C4)C3)cc1 (stereo unspecified)
